Reference: ChEMBL document CHEMBL1153079, “Synthesis and biological evaluation of 3',4',5'-trimethoxychalcone analogues as inhibitors of nitric oxide production and tumor cell proliferation” (Bioorg Med Chem, 2009)

Tests used:
Assay type in all cases: functional, cell-based
HepG2 = assay: Growth inhibition of human HepG2 cells after 48 hrs by MTT assay; conditions: HepG2, 48 h
In short: (§1)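 Cells were from ATCC and grown in RPMI-1640 with 10% fetal calf serum, antibiotics and L-glutamine. Growth was read by MTT after continuous compound exposure, against a DMSO vehicle control, up to a maximum of 100 µM. IC50 came from sigmoidal variable-slope dose–response curves. Triplicates were run in three independent experiments, reported as mean ± SD.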

[1] = tested on: Peritoneal macrophage cell; assay: Inhibition of nitric oxide production in LPS/IFN-gamma-stimulated BALB/c mouse peritoneal macrophages by Griess method
In short: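 Murine peritoneal macrophages were stimulated with LPS (E. coli 055:B5) plus recombinant IFN-γ, and NO in the medium was measured with Griess reagent. Cell viability under the same conditions was checked by MTT. IC50 came from sigmoidal variable-slope dose–response curves. Triplicates were repeated three times (n = 9), reported as mean ± SD.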

COLO 205 = assay: Growth inhibition of human COLO205 cells after 48 hrs by MTT assay; conditions: COLO 205, 48 h; in short: as §1

| IC50 (HepG2) [µM] | IC50 (COLO 205) [µM] | Compound | IC50 [1] [µM] |
| --- | --- | --- | --- |
| > 100 | 68.8 | COc1cc(C(=O)/C=C/c2ccc(C=O)cc2)cc(OC)c1OC | > 50 |
| 14.9 | 19.8 | COc1cc(C(=O)/C=C/c2ccc(O)c(O)c2)cc(OC)c1OC | 1.5 |
| 19.6 | 19.2 | COc1cc(/C=C/C(=O)c2cc(OC)c(OC)c(OC)c2)cc(OC)c1OC | 2.8 |
| 20.3 | > 100 | COc1ccc(/C=C/C(=O)c2cc(OC)c(OC)c(OC)c2)cc1OC | 4.5 |
| 16 | 29.7 | COc1cc(C(=O)/C=C/c2ccc(O)cc2)cc(OC)c1OC | 5 |
| 1.8 | 2.2 | COc1cccc(/C=C/C(=O)c2cc(OC)c(OC)c(OC)c2)c1 | 0.3 |
| 49.5 | 46.4 | COc1ccc(/C=C/C(=O)c2cc(OC)c(OC)c(OC)c2)cc1 | 7.6 |
| 52 | 41.5 | COc1cc(C(=O)/C=C/c2ccc(C)cc2)cc(OC)c1OC | 4.5 |
| 30 | 75 | COc1cc(C(=O)/C=C/c2ccc(N(C)C)cc2)cc(OC)c1OC | 27 |
| > 100 | > 100 | COc1cc(/C=C/C(=O)c2cc(OC)c(OC)c(OC)c2)ccc1O | 0.3 |
| 94 | 49 | COc1cc(C(=O)/C=C/c2cccc(O)c2)cc(OC)c1OC | 13.5 |
| 13.5 | 13 | COc1cccc(/C=C/C(=O)c2cc(OC)c(OC)c(OC)c2)c1O | 3 |
| > 100 | 88 | COc1cc(C(=O)/C=C/c2ccccc2C=O)cc(OC)c1OC | 27 |
| > 100 | 43 | COc1cc(C(=O)/C=C/c2ccc([N+](=O)[O-])cc2)cc(OC)c1OC | 30 |
| > 100 | 82.5 | COc1ccc(/C=C/C(=O)c2cc(OC)c(OC)c(OC)c2)c(OC)c1 | > 50 |
| > 100 | 22.5 | COc1cc(C(=O)/C=C/c2cccc(C=O)c2)cc(OC)c1OC | > 50 |
| 11.5 | 13.2 | COc1cccc(/C=C/C(=O)c2cc(OC)c(OC)c(OC)c2)c1OC | 2.4 |
| > 100 | 76 | COc1cc(C(=O)/C=C/c2cc([N+](=O)[O-])ccc2O)cc(OC)c1OC | 4.4 |
| 16.1 | 18.6 | COc1cc(OC)c(OC)cc1/C=C/C(=O)c1cc(OC)c(OC)c(OC)c1 | 4.6 |
| > 100 | > 100 | COc1cc(C(=O)/C=C/c2cc(O)ccc2O)cc(OC)c1OC | > 50 |
| 80 | 22.5 | COc1cc(C(=O)/C=C/c2ccc(Br)cc2)cc(OC)c1OC | 20 |
| 22 | 25.7 | COc1cc(C(=O)/C=C/c2ccc(F)cc2)cc(OC)c1OC | 17.6 |
| 10.6 | 11.2 | COc1ccc(/C=C/C(=O)c2cc(OC)c(OC)c(OC)c2)cc1O | 1.3 |
